Results: ChEMBL document CHEMBL5331127, “Discovery of ARD-2051 as a Potent and Orally Efficacious Proteolysis Targeting Chimera (PROTAC) Degrader of Androgen Receptor for the Treatment of Advanced Prostate Cancer” (J Med Chem, 2023)
Calls of active or inactive are those of the source. The calls are words filed in the database; no cut-off is given here.

Columns and labels:
VCaP = experiment: Induction of androgen receptor degradation in human VCaP cells at 100 nM pretreated with thalidomide for 2 hrs followed by compound addition and 3 hrs by Western blot analysis; assay type: functional, cell-based; details: time 5.0 hrs
Method in brief: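 LNCaP or VCaP cells pretreated 2 h with DMSO, ARi-12 (10 μM), thalidomide (10 μM), MG-132 (3 μM) or MLN4924 (0.5 μM), then given degrader at 100 nM for 3 h. AR measured by Western blot with GAPDH as loading control.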

[1] = molecular target: Androgen receptor (Homo sapiens) (UniProt P10275); experiment: In vivo induction of androgen receptor degradation in human VCaP cells xenografted in CB17 SCID mouse assessed as reduction in AR protein level at 12.5 mg/kg, po measured after 6 hrs by […] analysis; design: scale not given: the % may be the effect or the level left
[2] = Metabolic stability in mouse liver microsomes assessed as half life at 1 uM measured upto 45 mins in presence of NADPH by LC-MS/MS analysis; assay type: ADME, Microsome; details: 0.75 h
Method in brief: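 Pooled liver microsomes from each species: 1 μM compound with 0.5 mg/mL microsomes and 1.7 mM NADPH in 0.1 M K-phosphate, pH 7.4, 5 mM MgCl2, 37 °C. Sampled at 0, 5, 10, 15, 30 and 45 min with cold ACN quench. No-NADPH incubation as negative control; ketanserin as positive control. LC-MS/MS; half-life from ln(remaining) versus time.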

[3] = Drug concentration in CB17 SCID mouse tumor xenografted with human VCaP cells at 12.5 mg/kg, po measured after 6 hrs by LC-MS/MS analysis; assay type: ADME, organism-based, Neoplasm; details: read-out: Ct
Method in brief: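 SCID mice bearing one VCaP tumour each given a single oral 12.5 mg/kg dose in 100% PEG200. Plasma and tumour tissue collected at 6 and 24 h, 3 mice per time point. Values are mean ± SD.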

Cytochrome P450 3A4 = Cytochrome P450 3A4 (Homo sapiens, UniProt P08684); experiment: Inhibition of CYP3A4 in human liver microsomes using […] as substrate preincubated for 5 mins followed by NADPH addition and measured after 5 mins by LC/MS analysis; assay type: ADME, Microsome
Sequence of Cytochrome P450 3A4 (P08684 whole entry): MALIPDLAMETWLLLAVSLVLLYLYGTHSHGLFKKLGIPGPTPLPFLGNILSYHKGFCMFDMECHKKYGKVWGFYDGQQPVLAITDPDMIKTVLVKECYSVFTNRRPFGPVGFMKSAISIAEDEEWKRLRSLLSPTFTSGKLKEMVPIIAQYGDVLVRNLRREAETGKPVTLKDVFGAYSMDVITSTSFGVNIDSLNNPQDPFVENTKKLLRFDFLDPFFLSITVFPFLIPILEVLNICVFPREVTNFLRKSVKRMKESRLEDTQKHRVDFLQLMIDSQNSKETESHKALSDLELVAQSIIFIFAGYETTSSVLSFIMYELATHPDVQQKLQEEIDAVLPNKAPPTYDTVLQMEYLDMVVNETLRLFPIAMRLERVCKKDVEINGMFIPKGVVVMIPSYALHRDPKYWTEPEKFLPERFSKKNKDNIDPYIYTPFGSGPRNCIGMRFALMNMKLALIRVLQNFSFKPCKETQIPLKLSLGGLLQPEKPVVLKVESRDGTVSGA

Cytochrome P450 2B6 = molecular target: T1, Cytochrome P450 2B6 (Homo sapiens, UniProt P20813); experiment: Inhibition of CYP2B6 in human liver microsomes preincubated for 5 mins followed by NADPH addition and measured after 10 mins by LC/MS analysis; assay type: ADME, Microsome
T1 sequence (P20813 whole entry): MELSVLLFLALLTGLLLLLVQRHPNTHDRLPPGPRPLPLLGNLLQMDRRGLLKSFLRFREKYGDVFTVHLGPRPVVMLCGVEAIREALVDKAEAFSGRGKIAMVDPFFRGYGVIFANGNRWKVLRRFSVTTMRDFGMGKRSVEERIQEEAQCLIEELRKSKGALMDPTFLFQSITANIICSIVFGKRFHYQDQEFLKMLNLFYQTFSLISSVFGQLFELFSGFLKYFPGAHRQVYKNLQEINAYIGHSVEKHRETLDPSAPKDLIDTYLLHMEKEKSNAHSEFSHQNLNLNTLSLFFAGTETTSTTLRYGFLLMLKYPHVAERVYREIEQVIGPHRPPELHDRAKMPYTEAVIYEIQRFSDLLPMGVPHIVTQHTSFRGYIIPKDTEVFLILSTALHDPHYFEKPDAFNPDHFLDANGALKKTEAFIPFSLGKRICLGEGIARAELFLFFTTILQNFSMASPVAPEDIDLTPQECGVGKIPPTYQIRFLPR

[4] = Toxicity in CB17 SCID mouse assessed as weight loss at 3.75 to 30 mg/kg, po; assay type: organism-based; details: in vivo, dose 3.75-30 mg/kg
Method in brief: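 SCID mice bearing VCaP xenografts dosed by oral gavage once daily for 21 days. Body weight and signs of toxicity monitored throughout.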

[5] = AUC(0 to t) in Beagle dog at 3 mg/kg, po measured up to 24 hrs by LC-MS/MS analysis; assay type: ADME, organism-based, Canis lupus familiaris; design: time < 24 hrs, dose 3 mg/kg, route po; details: in vivo
Method in brief: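 Male Beagle dogs dosed orally at 3 mg/kg in 90% PEG400 + 10% Cremophor.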

In the case of `C[C@H]1CC2(CCN(c3ccc(C(=O)N4CCN(C5CN(c6ccc7c(c6)C(=O)N(C6CCC(=O)NC6=O)C7=O)C5)CC4)cc3)CC2)CN1c1ccc(C#N)c(Cl)c1` (stereo partly drawn), the Activity (VCaP) is reported as “inactive”, the Activity [1] is reported as 73% and the t1/2 [2] is reported as over 1 h. For the same compound, the concentration at 6 h [3] was 946 ng/mL, the IC50 (Cytochrome P450 3A4) was over 10 µM and the IC50 (Cytochrome P450 2B6) was over 10 µM. It also gave an Activity [4] of under 5% and an AUCt [5] of 4460 ng·h/mL.
